pIC50, pKi: −log10 of the molar value. Like-named read-outs stand apart in the source and are kept apart here. Values belong to the compound of their own block, whether it stands above or below them.
Legend:
PMPMEase [1] = target: T1, PMPMEase (Sus scrofa, UniProt Q29550); assay: PMPMEase enzyme assay with RD-PNB substrate; assay type: biochemical, porcine; conditions: for decrease in PMPMEase inhibitory potency relative to AA: from IC50 values, AA as comparator
T1 sequence (Q29550 19-566): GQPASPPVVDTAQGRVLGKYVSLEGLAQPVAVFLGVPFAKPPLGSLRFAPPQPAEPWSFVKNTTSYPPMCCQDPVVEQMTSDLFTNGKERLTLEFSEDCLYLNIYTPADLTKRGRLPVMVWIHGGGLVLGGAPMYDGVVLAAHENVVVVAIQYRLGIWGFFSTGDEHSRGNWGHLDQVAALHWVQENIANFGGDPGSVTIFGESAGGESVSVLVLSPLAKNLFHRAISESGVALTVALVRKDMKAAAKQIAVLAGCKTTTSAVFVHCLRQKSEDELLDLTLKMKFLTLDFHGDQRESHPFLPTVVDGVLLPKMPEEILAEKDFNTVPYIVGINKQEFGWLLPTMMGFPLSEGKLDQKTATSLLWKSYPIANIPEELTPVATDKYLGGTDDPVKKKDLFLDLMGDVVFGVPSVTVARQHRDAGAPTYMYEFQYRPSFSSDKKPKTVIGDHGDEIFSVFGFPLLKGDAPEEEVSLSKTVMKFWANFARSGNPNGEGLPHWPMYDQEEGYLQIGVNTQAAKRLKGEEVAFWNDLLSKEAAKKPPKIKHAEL

[2] = tested on: Human neuroblastoma SH-SY5Y cells; assay: Cell viability, resazurin reduction; assay type: cell-based; conditions: for degeneration of the cells: 10 μM (printed for AA), 72 h, Figure 4C
PMPMEase [3] = target: T2, PMPMEase (Homo sapiens, UniProt P23141); assay: PMPMEase activity in lysates of FFA-treated SH-SY5Y cells; assay type: cell-based; conditions: DMSO-induced degenerated cells, non-specific cytotoxic agent
T2 sequence (P23141 18-567): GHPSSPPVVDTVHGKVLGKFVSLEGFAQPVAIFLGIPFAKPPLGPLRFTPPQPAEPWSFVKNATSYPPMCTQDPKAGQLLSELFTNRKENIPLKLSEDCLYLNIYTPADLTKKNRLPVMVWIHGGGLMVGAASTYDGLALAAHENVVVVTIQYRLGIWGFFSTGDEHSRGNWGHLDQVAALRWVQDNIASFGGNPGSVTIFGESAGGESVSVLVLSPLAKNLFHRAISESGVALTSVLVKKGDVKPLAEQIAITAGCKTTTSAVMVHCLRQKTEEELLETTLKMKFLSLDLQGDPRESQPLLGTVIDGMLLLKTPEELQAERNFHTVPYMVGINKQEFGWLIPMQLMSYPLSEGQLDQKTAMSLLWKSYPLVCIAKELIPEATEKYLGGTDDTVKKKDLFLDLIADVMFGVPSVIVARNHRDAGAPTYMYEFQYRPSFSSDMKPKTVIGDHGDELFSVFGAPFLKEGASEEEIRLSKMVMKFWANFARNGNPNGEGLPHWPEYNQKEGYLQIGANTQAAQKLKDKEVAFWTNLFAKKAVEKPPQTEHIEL
In short: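 SH-SY5Y cells were seeded in 24-well plates at 5 × 10^5 and exposed to fatty acids (0–200 μM) or DMSO for 24 h, then lysed in medium with Triton X-100. Lysate was incubated at 37 °C with RD-PNB in 100 mM Tris-HCl, pH 7.4. Reactions were stopped with methanol on ice and spun, and product was measured by RP-HPLC (UV 260 nm). Means ± S.E.M.; ANOVA with Dunnett's test.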

[4] = purified PMPMEase 5 μg, RD-PNB 1 mM, 37°C, pH 7.4
[5] = purified PMPMEase 5 μg, RD-PNB 1 mM, 15 min pre-incubation, 37°C, pH 7.4

pIC50 (PMPMEase [1]): 4.28
pKi (PMPMEase [1]): 5.82
Structure (SMILES): CCCCCCCC/C=C\CCCCCCCC(=O)O [Oleic acid]

pIC50 (PMPMEase [1]): 3.89
Structure (SMILES): CC/C=C\C/C=C\C/C=C\C/C=C\C/C=C\C/C=C\CCC(=O)O [Docosahexaenoic acid]

pIC50 (PMPMEase [1]): 4.20
pKi (PMPMEase [1]): 5.74
Structure (SMILES): CCCC/C=C\CCCCCCCC(=O)O [Myristoleic acid]

pIC50 (PMPMEase [1]): < 3.00
pKi (PMPMEase [1]): < 4.55
Structure (SMILES): CCCCCCCC/C=C/CCCCCCCC(=O)O [Elaidic acid]

pIC50 (PMPMEase [1]): 4.43
pKi (PMPMEase [1]): 6.00
Structure (SMILES): CCCCCC/C=C\CCCCCCCC(=O)O [Palmitoleic acid]

pIC50 (PMPMEase [1]): 5.18
Structure (SMILES): CCCCC/C=C\C/C=C\C/C=C\C/C=C\CCCC(=O)O [Arachidonic acid]
degeneration of the cells [2]: 99 ± 0.1%

pIC50 (PMPMEase [1]): 4.19
pKi (PMPMEase [1]): 5.74
Structure (SMILES): CCCCC/C=C\C/C=C\CCCCCCCC(=O)O [Linoleic acid]

pIC50 (PMPMEase [1]): < 3.00
pKi (PMPMEase [1]): < 4.55
Structure (SMILES): CCCCCCCC/C=C\CCCCCCCCCCCC(=O)O [Erucic acid]

pIC50 (PMPMEase [1]): 4.92
Structure (SMILES): CC/C=C\C/C=C\C/C=C\C/C=C\C/C=C\CCCC(=O)O [Eicosapentaenoic acid]

Second part, the compound before the results:

Structure (SMILES): CCCCCCCC(=O)O [Octanoic acid]
pIC50 (PMPMEase [1]): < 3.00
pKi (PMPMEase [1]): < 4.55

Structure (SMILES): CCCCC[C@H](O)/C=C/[C@H]1C=CC(=O)[C@@H]1CCCCCCC(=O)O [Prostaglandin A1]
pIC50 (PMPMEase [1]): < 3.00
pKi (PMPMEase [1]): < 4.55

Structure (SMILES): CCCCC[C@H](O)/C=C/[C@H]1[C@H](O)CC(=O)[C@@H]1CCCCCCC(=O)O [Prostaglandin E1]
pIC50 (PMPMEase [1]): < 3.00

Structure (SMILES): CC/C=C\C/C=C\C/C=C\CCCCCCCC(=O)O [Linolenic acid]
pIC50 (PMPMEase [1]): 4.66

Structure (SMILES): CCCCC[C@H](O)/C=C/[C@@H]1[C@@H](CCCCCCC(=O)O)[C@H](O)C[C@H]1O [Prostaglandin F1β]
pKi (PMPMEase [1]; [4]): < 4.55
pIC50 (PMPMEase [1]; [5]): < 3.00

Structure (SMILES): CCCCCCCCCC(=O)O [Decanoic acid]
pIC50 (PMPMEase [1]): < 3.00
pKi (PMPMEase [1]): < 4.55

Structure (SMILES): CCCCC[C@H](O)/C=C/[C@H]1[C@H](O)CC(=O)[C@@H]1C/C=C\CCCC(=O)O [Prostaglandin E2]
degeneration of the cells [2]: 34 ± 4.0%
pIC50 (PMPMEase [1]): < 3.00
decrease in PMPMEase inhibitory potency relative to AA (PMPMEase [1]): > 150 fold

Structure (SMILES): CCCCCCCCCCCCCCCCCC(=O)O [Stearic acid]
pIC50 (PMPMEase [1]): < 3.00
pKi (PMPMEase [1]): < 4.55

Structure (SMILES): CCCCCCCCCCCCCCCC(=O)O [Palmitic acid]
pIC50 (PMPMEase [1]): < 3.00
pKi (PMPMEase [1]): < 4.55

Structure (SMILES): CCCCC[C@H](O)/C=C/C1=C(CCCCCCC(=O)O)C(=O)CC1 [Prostaglandin B1]
pIC50 (PMPMEase [1]): 3.24

Structure (SMILES): CCCCC[C@H](O)/C=C/[C@@H]1[C@@H](C/C=C\CCCC(=O)O)[C@@H](O)C[C@H]1O [Prostaglandin F2α]
degeneration of the cells [2]: 19 ± 5.6%
pIC50 (PMPMEase [1]): < 3.00
pKi (PMPMEase [1]): < 4.55

Structure (SMILES): CCCCC[C@H](O)/C=C/[C@H]1C=CC(=O)[C@@H]1C/C=C\CCCC(=O)O [Prostaglandin A2]
pIC50 (PMPMEase [1]): 3.38
decrease in PMPMEase inhibitory potency relative to AA (PMPMEase [1]): over 63 fold

Structure (SMILES): CCCCCCCCCCCCCC(=O)O [Myristic acid]
pIC50 (PMPMEase [1]): 4.00
pKi (PMPMEase [1]): 5.55

Structure (SMILES): CCCCCCCCCCCC(=O)O [Lauric acid]
pKi (PMPMEase [1]; [4]): 5.19
pIC50 (PMPMEase [1]; [5]): 3.64

Structure (SMILES): CCCCCCCCCCCCCCCCCCCC(=O)O [Arachidic acid]
effect on cell viability (in words) ([2]; 200 μM, 24 h exposure, listed as ARA): no effect on cell viability
pIC50 (PMPMEase [1]): < 3.00
pKi (PMPMEase [1]): < 4.55

Structure (SMILES): C[S+](C)[O-] [DMSO, dimethylsulfoxide]
loss of PMPMEase enzyme activity in degenerated cells (PMPMEase [3]): 49 ± 3%
